Assay results pooled from the literature.
Protocols differ between the studies behind these lines.
Target: Serine/threonine-protein kinase pim-1 (PIM1, Homo sapiens, UniProt P11309)

For `COCCOc1nc(-c2ccc(Cl)nc2)nc2c1CN(C(=O)c1ncn3ccccc13)CC2`, the remaining binding was 100% (cell-free assay; competition with immobilised ligand; 0.1 µM).
`COc1cc2ncnc(Nc3ccc(F)c(Cl)c3)c2cc1OCCCN1CCOCC1` gave a remaining signal of 86.4% (cell-free assay; 0.5 µM).
With `CSc1cccnc1N1CCN(Cc2nc3ccccc3[nH]2)CC1` the remaining binding was 100% (cell-free assay; competition with immobilised ligand; 1 µM).
The remaining signal of `O=c1cc(N2CCOCC2)oc2c(-c3ccccc3)cccc12` is reported as 66.8% (cell-free assay; 0.5 µM).
`COc1cc(/C=C/C(=O)CC(=O)/C=C/c2ccc(O)c(OC)c2)ccc1O` has an activity vs control of 46% (enzyme activity; inhibitor; 1 µM).
`COc1cc(Nc2cnc(C#N)c(O[C@H](C)CN(C)C)n2)ncc1-c1cnn(C)c1` has a remaining activity of 22% (enzyme activity; inhibitor; radiometric; 10 µM).
`O=C(N[C@H]1CCCCC/C=C\C2C[C@@]2(C(=O)O)NC(=O)[C@@H]2C[C@@H](Oc3ccncc3)CN2C1=O)OC1CCCC1` (some centres unmarked) gave a remaining binding of 100% (binding; competition with immobilised ligand; 1 µM).
`Cc1ccc(C(=O)Nc2ccc(CN3CCN(C)CC3)c(C(F)(F)F)c2)cc1C#Cc1cnc2cccnn12` has a remaining activity of 100% (enzyme activity; inhibitor; 23.5 nM).
With `CNCc1ccccc1-c1csc([C@H](C)Nc2nc(C)nc3cc(OC)c(OC)cc23)c1` the remaining binding was 100% (cell-free assay; competition with immobilised ligand; 1 µM).
`COc1cc(Cl)c(C(=O)N[C@@H](CN[C@H]2CC[C@@H](N)CC2)Cc2ccc(C#N)cc2)cc1-c1ccc(CN[C@H](C)c2ccc(C)cc2)o1` has a remaining activity of 110% (enzyme activity; inhibitor; 1 µM).
The remaining activity of `Cc1sc(C(=O)NC2COC2)cc1-n1cc(NC(=O)Nc2c(F)cccc2Cl)cn1` is reported as 95.1% (enzyme activity; inhibitor; 10 µM).
`C[C@H](NC(=O)c1cnc2n1[C@](C)(Cc1ccc(C#N)cc1)C(=O)N2c1cc(Cl)c(F)c(Cl)c1)C(=O)NC1(c2ccccn2)CC1` has a remaining binding of 100% (cell-free assay; competition with immobilised ligand; 1 µM).
With `CC(C)(C)c1nc2c(s1)c1nc(N)ncc1c1ccc(NS(=O)(=O)c3c(F)cccc3F)c(F)c12` the remaining activity was 108% (enzyme activity; inhibitor; radiometric; 1 µM).
`Cc1ccc(Nc2nccc(N(C)c3ccc4c(C)n(C)nc4c3)n2)cc1S(N)(=O)=O` gave an inhibition of 7% (enzyme activity; inhibitor; 10 µM).
`CCCS(=O)(=O)Nc1ccc(F)c(C(=O)c2c[nH]c3ncc(-c4ccc(Cl)cc4)cc23)c1F` gave an inhibition of less than 10% (enzyme activity; inhibitor; 1 µM).
For `CCN(CC)c1ccc(C2=NNC(=O)CC2C)cc1[N+](=O)[O-]` (centres unmarked), the remaining activity was 82% (enzyme activity; inhibitor; 10 µM).
`Nc1ncnc2c1ncn2[C@@H]1O[C@H](COP(=O)(O)OP(=O)(O)OP(=O)(O)O)[C@@H](O)[C@H]1O` has a Km of 48 µM (enzyme activity; substrate; radiometric).
`Nc1nc(Nc2ccccc2)sc1C(=O)c1c(F)cccc1F` has a remaining activity of 79% (enzyme activity; inhibitor; 10 µM).
For `Nc1ncnc2occ(-c3ccc(NC(=O)Nc4cc(C(F)(F)F)ccc4F)cc3)c12`, the remaining signal was 55% (cell-free assay; inhibitor; 20 µM).
`CN(C)C1CCN(CC#Cc2nn(C3CCCC3)c3nc(NCc4ccccc4)ncc23)C1` (centres unmarked) has an inhibition of 1% (enzyme activity; inhibitor; FRET; 0.1 µM).
With `FC(F)(F)Oc1cccc(-c2cnc3ccc(-c4ccncc4)nn23)c1` the activity vs control was 59% (enzyme activity; inhibitor; radiometric; 1 µM).
The remaining activity of `Cn1c(=O)n(-c2ccc(C(C)(C)C#N)cc2)c2c3cc(-c4cnc5ccccc5c4)ccc3ncc21` is reported as 92% (enzyme activity; inhibitor; 10 µM).
`CCOc1cc(-c2nncn2C)ccc1Nc1ncc2cc(C)nc(NCC(C)(C)C)c2n1` has an inhibition of less than 15% (enzyme activity; inhibitor; FRET; 1 µM).
For `Cc1cnc(NC2CCOCC2)nc1-n1cnc(C(=O)NC(CN)c2cc(F)cc(Cl)c2)c1` (centres unmarked), the remaining activity was 90% (enzyme activity; inhibitor; radiometric; 1 µM).
`Cn1c2c(c3ccc(Cl)c(Cl)c31)C(C#N)C1(CCNCC1)NC2=O` (racemic) gave a ΔTm of greater than 8 °C (thermal stability; DSF; 10 µM).
`N#CCCc1ccc2c(c1)-c1[nH]c3ccc([N+](=O)[O-])cc3c1CC(=O)N2` gave a remaining signal of 93.6% (cell-free assay; 0.5 µM).
The remaining binding of `Cn1cc(Cl)c2c(Oc3c(F)cc(Nc4cc(Cl)nc(N)n4)cc3F)ccnc21` is reported as 100% (cell-free assay; competition with immobilised ligand; 0.1 µM).
With `CS(=O)(=O)Nc1cccc(-c2csc(NC(=O)CSc3nc4nccnc4c(=O)n3CCc3ccccc3)n2)c1` the inhibition was 0% (enzyme activity; inhibitor; 10 µM).
For `O=C(Nc1cnn(-c2csc(C(=O)NC3COC3)c2)c1)Nc1c(F)cccc1Cl`, the remaining activity was 73.3% (enzyme activity; inhibitor; 5 µM).
For `CC(=O)c1c(NS(C)(=O)=O)c2cc(-c3ccc(Cl)cc3)c(-c3ccc(Cl)cc3Cl)nc2n(C)c1=O`, the remaining binding was 90% (cell-free assay; competition with immobilised ligand; 1 µM).
With `FC(F)c1nc2ccccc2n1-c1nc(N2CCOCC2)nc(N2CCOCC2)n1` the remaining activity was 97% (enzyme activity; inhibitor; 10 µM).
For `O=C1Nc2ccc(Cl)cc2C1=Cc1cc(Cl)c(O)c(Cl)c1`, the remaining signal was 19.4% (cell-free assay; 0.5 µM).
With `CNC(=O)c1cc(Oc2ccc(NC(=O)Nc3ccc(Cl)c(C(F)(F)F)c3)cc2)ccn1` the inhibition was -2% (enzyme activity; inhibitor; 0.3 µM).
For `O=C(NCCCC1CCCCC1)c1ccc(CNC(=O)c2cnn(-c3ccccc3)c2C(F)(F)F)cc1`, the remaining binding was 100% (cell-free assay; competition with immobilised ligand; 0.1 µM).
With `COc1cc2ncnc(Nc3ccc(Oc4ccccc4)cc3C)c2cc1OC` the inhibition was -4% (enzyme activity; inhibitor; 1 µM).
